Reference: ChEMBL document CHEMBL1131219, “Inhibition of human alcohol dehydrogenases by formamides” (J Med Chem, 1998)

Legend:
[1] = molecular target: All-trans-retinol dehydrogenase [NAD(+)] ADH1B (Homo sapiens, UniProt P00325); assay: Inhibition of human alcohol dehydrogenase beta 1 activity
Procedure, shortened: (§1)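 Purified human isozyme in 46 mM sodium phosphate with 0.25 mM EDTA, pH 7.0, 25 °C. The varied substrate (ethanol, acetaldehyde or cyclohexanone) was chosen per enzyme, with coenzyme fixed at 0.2 mM NADH or 2.0 mM NAD+. Inhibitor varied over at least a 3-fold range, 20–25 conditions in duplicate.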

Alcohol dehydrogenase 1C = Alcohol dehydrogenase 1C (Homo sapiens, UniProt P00326); assay: Inhibition of human alcohol dehydrogenase gamma2 activity; procedure, shortened: as §1
Sequence of Alcohol dehydrogenase 1C (P00326 whole entry): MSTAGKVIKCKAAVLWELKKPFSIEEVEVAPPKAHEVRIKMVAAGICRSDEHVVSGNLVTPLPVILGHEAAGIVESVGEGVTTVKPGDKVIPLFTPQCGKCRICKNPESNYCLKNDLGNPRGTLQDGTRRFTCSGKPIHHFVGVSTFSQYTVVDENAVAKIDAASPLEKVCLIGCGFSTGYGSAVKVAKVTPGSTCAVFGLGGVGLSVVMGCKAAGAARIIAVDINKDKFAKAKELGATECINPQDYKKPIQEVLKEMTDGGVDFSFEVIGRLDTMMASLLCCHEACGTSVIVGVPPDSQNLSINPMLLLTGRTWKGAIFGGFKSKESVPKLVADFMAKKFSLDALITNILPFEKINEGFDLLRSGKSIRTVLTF

[2] = molecular target: All-trans-retinol dehydrogenase [NAD(+)] ADH4 (Homo sapiens, UniProt P08319); assay: Inhibition of human alcohol dehydrogenase pi activity; procedure, shortened: as §1
Sequence of All-trans-retinol dehydrogenase [NAD(+)] ADH4 (P08319 whole entry): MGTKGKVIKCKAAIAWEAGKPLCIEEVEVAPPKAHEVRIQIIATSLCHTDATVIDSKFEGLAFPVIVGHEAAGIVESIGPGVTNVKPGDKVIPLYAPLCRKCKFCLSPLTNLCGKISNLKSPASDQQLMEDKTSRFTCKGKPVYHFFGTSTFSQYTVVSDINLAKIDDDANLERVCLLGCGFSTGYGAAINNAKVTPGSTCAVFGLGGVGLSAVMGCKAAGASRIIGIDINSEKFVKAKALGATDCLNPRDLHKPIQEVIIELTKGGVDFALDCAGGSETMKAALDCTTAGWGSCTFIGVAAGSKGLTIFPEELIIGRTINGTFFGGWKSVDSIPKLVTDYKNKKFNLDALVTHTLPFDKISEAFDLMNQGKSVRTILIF

[3] = molecular target: T1, All-trans-retinol dehydrogenase [NAD(+)] ADH7 (Homo sapiens, UniProt P40394); assay: Inhibition of human alcohol dehydrogenase sigma activity; procedure, shortened: as §1
T1 sequence (P40394 whole entry): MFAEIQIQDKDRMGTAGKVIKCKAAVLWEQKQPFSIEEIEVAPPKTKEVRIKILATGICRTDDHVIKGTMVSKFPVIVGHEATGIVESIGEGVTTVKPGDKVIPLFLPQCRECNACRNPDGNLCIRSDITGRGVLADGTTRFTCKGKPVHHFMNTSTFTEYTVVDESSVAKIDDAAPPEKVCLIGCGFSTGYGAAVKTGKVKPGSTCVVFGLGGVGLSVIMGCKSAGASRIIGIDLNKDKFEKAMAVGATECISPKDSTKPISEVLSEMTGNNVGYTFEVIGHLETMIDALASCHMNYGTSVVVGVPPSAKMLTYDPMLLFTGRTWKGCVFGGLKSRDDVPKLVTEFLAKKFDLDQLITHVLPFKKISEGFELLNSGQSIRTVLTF

Alcohol dehydrogenase = Alcohol dehydrogenase (Equus caballus, UniProt P00327+P00328); assay: Inhibition of horse liver alcohol dehydrogenase activity
Alcohol dehydrogenase 1A = Alcohol dehydrogenase 1A (Homo sapiens, UniProt P07327); assay: Inhibition of human alcohol dehydrogenase alpha activity
Sequence of Alcohol dehydrogenase 1A (P07327 whole entry): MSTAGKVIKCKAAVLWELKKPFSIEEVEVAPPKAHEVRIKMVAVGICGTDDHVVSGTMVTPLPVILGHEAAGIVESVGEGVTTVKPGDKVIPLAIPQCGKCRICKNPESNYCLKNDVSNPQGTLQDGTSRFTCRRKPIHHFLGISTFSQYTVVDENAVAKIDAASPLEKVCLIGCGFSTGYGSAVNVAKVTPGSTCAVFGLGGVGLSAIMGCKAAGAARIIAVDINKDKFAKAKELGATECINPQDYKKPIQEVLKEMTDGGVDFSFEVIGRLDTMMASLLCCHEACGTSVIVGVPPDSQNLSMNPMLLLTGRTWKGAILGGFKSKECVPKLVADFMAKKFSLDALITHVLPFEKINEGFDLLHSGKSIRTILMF
Procedure, shortened: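 Purified human α isozyme. Buffer was 46 mM sodium phosphate with 0.25 mM EDTA, pH 7.0, 25 °C; runs were also done in 33 mM phosphate/EDTA, pH 8.0. NADH 0.2 mM or NAD+ 2.0 mM held fixed. NADH change followed at 340 nm.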

[4] = molecular target: T1, All-trans-retinol dehydrogenase [NAD(+)] ADH7; assay: Inhibitory activity against human alcohol dehydrogenase sigma.; procedure, shortened: as §1

Sequence of All-trans-retinol dehydrogenase [NAD(+)] ADH1B (P00325 whole entry): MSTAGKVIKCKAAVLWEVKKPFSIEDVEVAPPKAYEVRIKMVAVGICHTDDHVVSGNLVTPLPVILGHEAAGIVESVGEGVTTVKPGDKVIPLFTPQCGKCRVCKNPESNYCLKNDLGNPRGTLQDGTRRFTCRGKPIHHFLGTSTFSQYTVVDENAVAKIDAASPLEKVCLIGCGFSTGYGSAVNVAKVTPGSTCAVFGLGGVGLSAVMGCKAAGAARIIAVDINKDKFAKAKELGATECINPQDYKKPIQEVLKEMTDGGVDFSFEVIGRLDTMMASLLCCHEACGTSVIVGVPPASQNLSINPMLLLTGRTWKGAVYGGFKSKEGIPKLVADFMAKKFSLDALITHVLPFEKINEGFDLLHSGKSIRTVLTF

SMILES	Ki [1] [µM]	Ki (Alcohol dehydrogenase 1C) [µM]	Ki [2] [µM]	Ki [3] [µM]	Ki (Alcohol dehydrogenase) [µM]	Ki (Alcohol dehydrogenase 1A) [µM]	Ki [4] [µM]
CCCN(C=O)C1CCCC1	2800	21	191	1700	1900	4.5	
CCCCCCCN(C=O)C1CC1	1900	2.1	31	960	1100	1.9	
O=CN(C1CCC1)C1CCC1	4900	19	280	1800	7200	1.8	
O=CN(C1CCCC1)C1CC1	4600	4.6	96	930	110	0.88	
O=CN(C1CCCCC1)C1CC1	250	120		640	440	5.9	
O=CN(C1CCCC1)C1CCCC1	1600	1000			2600	7.4	
O=CN(C1CCCC1)C1CCC1 [CYCLOBUTYL(CYCLOPENTYL)FORMAMIDE]	10000	47	360	1100	8600	0.36	
CN(C=O)C1CCCCC1	920	40	120	4900	600	5.5	
CCN(C=O)C1CCCCC1	1500	33			1400	4.5	
CCCN(C=O)C1CCCCC1	4000	160			5200	14	
CC(C)N(C=O)C1CCCCC1	46	83	150	1300	470	24	

These reach a lower Ki [1]. Values come first.

Ki [1] [µM]	Ki (Alcohol dehydrogenase 1C) [µM]	Ki [2] [µM]	Ki [3] [µM]	Ki (Alcohol dehydrogenase) [µM]	Ki (Alcohol dehydrogenase 1A) [µM]	Ki [4] [µM]	SMILES
26	54	340	180	13	5.5		CC(C)CNC=O
1	5.8	7.1	47	12	3.6		O=CNCC1CCCCC1
1.7	0.41	40	100	5.4	7		CCCCCCC(C)NC=O (centres undefined)
19	15	1900	210	2.6	22		CC(C)NC=O
6.4	700	5200	300	100	33		O=CNC1CC1
3.4	5.2	84	380		2.3		O=CNC1CCCCC1 [CYCLOHEXYLFORMAMIDE]
0.33	12	11	0.74	3	3.6		CCCCCCCNC=O [HEPTYLFORMAMIDE]
7.3	13	150	28	7.6	3.9		O=CNC1CCCC1
5.5	120	300	21	10	5.6		CCCNC=O
2.9	45	450		1.7	3.8	54	O=CNC1CCC1
11	100	110	30	16	7.2		CCCCNC=O
